Data reported in ChEMBL document CHEMBL4359864, “The synthesis and in vitro biological evaluation of novel fluorinated tetrahydrobenzo[j]phenanthridine-7,12-diones against Mycobacterium tuberculosis” (Eur J Med Chem, 2019).
Active and inactive are the calls of the source.

Experiments:
Escherichia coli = assay: Antibacterial activity against Escherichia coli ATCC 8739 incubated for 24 hrs by resazurin dye based fluorimetric assay; assay type: functional, organism-based; details: ATCC 8739, ATCC 8739, 24 h
In short: (§1)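 Resazurin microtiter assay: compounds from 10 mM DMSO stock, twofold serial dilutions from 64 µM final in growth medium, in triplicate. Inoculum from frozen glycerol stocks. Exposure 24 h, or 7 days for Mtb H37Ra (7H9 + 0.5% glycerol + 10% OADC). Then 0.01% resazurin was added and plates were incubated at 37°C until pink. Fluorescence read at ex 550/em 590 nm; mean of triplicates.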

Staphylococcus aureus = assay: Antibacterial activity against Staphylococcus aureus ATCC 6538 incubated for 24 hrs by resazurin dye based fluorimetric assay; assay type: functional, organism-based; details: ATCC 6538, 24 h; in short: as §1
[1] = Cytotoxicity against mouse J774A.1 cells assessed as reduction in cell viability incubated for 24 hrs by neutral red uptake assay; assay type: cell-based, J774.A1
In short: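 J774A.1 cells in DMEM + 10% iFCS, 37°C, 5% CO2, seeded at 40.000 cells/well and left overnight. Twofold dilutions from 128 µM final; 24 h exposure. Neutral red uptake for 3 h, dye extracted with 1:1 ethanol/acetic acid, OD read at 530 nm (reference 620 nm). CC50 = 50% reduction in uptake; mean of triplicates.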

[2] = Antimycobacterial activity against Mycobacterium avium subsp. avium ATCC 25291 by resazurin dye based fluorimetric assay; assay type: functional
In short: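 Resazurin microtiter method as for the bacterial panel. Mycobacteria grown in 7H9 with 10% OADC and 0.5% glycerol; for BCG, 0.05% Tween 80 replaced the glycerol. Cultures were sonicated and needle-passed to single cells. Incubation at 37°C, or 32°C for M. marinum. Fluorescence read at ex 550/em 590 nm; mean of triplicates.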

CYP450 [3] = target: CYP450 (Homo sapiens, UniProt P04798+P05177+P05181+P08684+P10632+P10635+P11509+P11712+P13584+P20813+P20815+P20853+P24462+P24903+P33260+P33261+P51589+P78329+P98187+Q02928+Q08477+Q16678+Q16696+Q5TCH4+Q6VVX0+Q7Z449+Q8TAV3+Q96SQ9+Q9HB55); assay: Microsomal stability in human liver microsomes assessed as CYP450-mediated metabolism by measuring compound remaining at 5 uM and measured for 30 mins in presence of NADPH by UPLC-MS/MS analysis (reference value: 100%); assay type: ADME; details: read-out: Stability
In short: (§2)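 Compound at 5 µM with 0.5 mg/mL liver microsomes in PBS. Phase I was started with 1 mM NADPH; phase II used 2 mM UDPGA. Diclofenac served as reference. Samples taken at 0, 15, 30 and 60 min were quenched in ice-cold acetonitrile, centrifuged at 4°C and analysed by LC-MS. Mean of at least two replicates ± SD.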

UGT [4] = target: UGT (Homo sapiens, UniProt O60656+O75310+O75795+P06133+P0DTE4+P0DTE5+P16662+P19224+P22309+P22310+P35503+P35504+P36537+P54855+Q6UWM9+Q9BY64+Q9HAW7+Q9HAW8+Q9HAW9); assay: Microsomal stability in human liver microsomes assessed as UGT-mediated metabolism by measuring compound remaining at 5 uM and measured for 60 mins in presence of UDPGA by UPLC-MS/MS analysis (reference value: 100%); assay type: ADME; details: read-out: Stability; in short: as §2
CYP450 [5] = assay: Microsomal stability in mouse liver microsomes assessed as CYP450-mediated metabolism by measuring compound remaining at 5 uM and measured for 15 mins in presence of NADPH by UPLC-MS/MS analysis (reference value: 100%); assay type: ADME; details: read-out: Stability; in short: as §2
UGT [6] = assay: Microsomal stability in mouse liver microsomes assessed as UGT-mediated metabolism by measuring compound remaining at 5 uM and measured for 30 mins in presence of UDPGA by UPLC-MS/MS analysis (reference value: 100%); assay type: ADME; details: read-out: Stability; in short: as §2
[7] = system: Mycobacterium tuberculosis; assay: Antimycobacterial activity against Mycobacterium tuberculosis H37Ra lux infected in mouse J774A.1 cells assessed as reduction in intracellular mycobacterial replication at 5.0 uM incubated for 24 to 72 hrs by luminometric assay relative to control; assay type: functional; set-up: scale not given: the % may be the effect or the level left
In short: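 J774A.1 cells were infected at MOI 10 for 2 h at 37°C. Extracellular bacteria were killed with 100 µg/mL gentamicin for 1 h, then cells were washed and treated. At 24, 48 and 72 h, cells were lysed with 1% Triton X-100 and n-decanal was added to the lysate. Luminescence (RLU) reported as mean of triplicates ± SD.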

[8] = Genotoxicity in Salmonella typhimurium TA104 harboring with pr1 assessed as S/N ratio at 1 to 100 uM measured for 4 hrs with 5 mins interval by luminescence based assay; assay type: toxicity; details: salmonella enterica subsp. enterica serovar typhimurium
In short: (§3)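 VITOTOX test. Genox (recN2-4) and Cytox (pr1) S. typhimurium TA104 strains were diluted 250-fold and grown in 869 medium for 16 h at 36°C with shaking, then diluted 10-fold and grown 1 h more. Compounds tested at 1, 10 and 100 µM, with or without rat liver S9-mix. Luminescence read for 4 h at 5-min intervals. S/N thresholds: Genox >1.5 genotoxic; Cytox <0.8 toxic, >1.5 luminescence artefact.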

[9] = Genotoxicity in Salmonella typhimurium TA104 harboring with RecN2-4 assessed as S/N ratio at 1 to 100 uM measured for 4 hrs with 5 mins interval in presence of rat liver S9 fraction by luminescence based assay; assay type: toxicity, subcellular; details: salmonella enterica subsp. enterica serovar typhimurium, s9, 4 h; in short: as §3
[10] = Genotoxicity in Salmonella typhimurium TA104 harboring with RecN2-4 assessed as S/N ratio at 1 to 100 uM measured for 4 hrs with 5 mins interval by luminescence based assay; assay type: toxicity; details: salmonella enterica subsp. enterica serovar typhimurium; in short: as §3
[11] = system: Mycobacterium tuberculosis; assay: Induction of ROS generation in Mycobacterium tuberculosis H37Ra ATCC 25177 assessed as increase in superoxide radicals incubated with CMH probe for 50 mins followed by compound addition and measured for 3 to 48 hrs by EPR analysis; assay type: functional
In short: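 Mtb H37Ra cultures were exposed to compound, rifampicin or moxifloxacin (2 x MIC), alongside untreated controls. Samples were measured by EPR at 3, 6, 24 and 48 h. Spectra were simulated and double-integrated (aN = 1.58 mT) and converted to absolute CMH radical concentration by calibration. Mean of at least three replicates ± SD; two-way ANOVA with Tukey test.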

Compound	IC50 (Escherichia coli) [µM]	IC50 (Staphylococcus aureus) [µM]	CC50 at 24 h [1] [µM]	IC50 [2] [nM]	remaining at 0.5 h, 5 µM (CYP450 [3]) [%]	remaining at 1 h, 5 µM (UGT [4]) [%]	remaining at 0.25 h, 5 µM (CYP450 [5]) [%]	remaining at 0.5 h, 5 µM (UGT [6]) [%]	Activity [7]	Ratio [8]	Ratio [9]	Ratio [10]	fold change (FC) [11]
O=C1C2=C(C(=O)c3c1cnc1ccccc31)C1CCC2C1 (stereo not given)	> 64	32 to 64	64.5	120	100	68	100	86	58.94%	>= 0.8	<= 1.5	<= 1.5	–
O=C1C2=C(C(=O)c3c1cnc1c(F)cccc31)C1CCC2C1 (stereo not given)	> 64	> 32	85.5	100	100	65	100	70	inactive	>= 0.8	<= 1.5	<= 1.5	2.85
